# Assay outcomes as filed in PubChem BioAssay.
# Sampled rows, rich in hits. Any-hit rate of the full collection: about 3.8%.
# rCAG RNA binder – r(CAG) repeat RNA binding; TO-PRO-1 dye displacement fluorescence; inhibition, % at 3 µM; actives 1.3% (n = 370,000);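 active = inhibition above the plate cutoff, the mean of all test compounds on that plate plus 3 SD, cut at about 35% in these data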;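 also: 0% = DMSO alone and 100% = 100 µM mitoxantrone as full dye displacement; higher means more dye released from RNA so lower well fluorescence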
# T cell HTS – modulates CD8 T cell binding to vesicles. response (vesicle binding), % at 7 µM. AID 2052. 2C CD8+ T cell-vesicle binding, flow cytometry; active compounds read low. actives 0.068% (n = 330,000);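 active = response, share of CD8 T cells binding vesicles, and their 90th percentile fluorescence all below set limits, cut at about 80% in these data, passing the limit was not always enough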;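 also: values below 100% mean blocked vesicle binding to the CD8+ T cells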
#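 incubation = binding step 1.5 h, 37 °C, antibody labelling 20 min, ice | test system = 2C mouse CD8+ T cells | read-out basis = percent CD8+ FL2 mean versus row control | controls = Peptide-free naked vesicles (low) and QL9 vesicles with 0.7% DMSO vehicle (high) | detection = flow cytometry of vesicle-bound cells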
# MPTP block – blocks calcium-induced mitochondrial swelling; isolated mouse mitochondria, Ca2+ swelling absorbance, 30 min; inhibition, % at 10 µM; actives 1.4% (n = 360,000);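 active = inhibition of 50% or more, scaled per plate between neutral and stimulator controls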;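 also: 0% = DMSO wells given calcium and 100% = 1 mM EGTA wells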
# Beta2AR agonist – human beta-2 adrenergic receptor agonism by FAP. Am2.2-beta2AR cells, FAP receptor internalization, flow cytometry. response, % (test concentration not listed). actives 0.43% (n = 340,000);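 active = response above a set limit, near 3 SD of response in nonfluorescent compounds, cut at about 42% in these data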
# Target sequence (P07550 whole entry, looked up): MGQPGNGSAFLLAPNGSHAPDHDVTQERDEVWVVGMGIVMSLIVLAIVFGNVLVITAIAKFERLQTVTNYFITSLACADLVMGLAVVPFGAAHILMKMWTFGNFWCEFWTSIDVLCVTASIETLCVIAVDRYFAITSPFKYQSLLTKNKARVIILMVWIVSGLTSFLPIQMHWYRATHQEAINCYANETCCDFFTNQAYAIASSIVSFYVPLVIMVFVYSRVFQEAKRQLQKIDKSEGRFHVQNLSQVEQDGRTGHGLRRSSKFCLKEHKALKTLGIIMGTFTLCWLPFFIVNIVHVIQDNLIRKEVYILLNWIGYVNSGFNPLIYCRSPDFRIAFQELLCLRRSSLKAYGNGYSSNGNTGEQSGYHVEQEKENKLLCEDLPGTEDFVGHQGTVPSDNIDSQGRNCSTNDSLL
# V-ATPase pHluor – regulators of yeast V-ATPase proton transport; response, % at 10 µM; S. cerevisiae, pHLuorin cytosolic pH fluorescence; actives 0.37% (n = 350,000); in the data active = response mostly above about 7.3%, no sharp cut-off; inactive = mostly below about 5.4%; also: actives read high
# Granule exo inh – lytic granule exocytosis inhibition | AID 651702 | actives 0.66% (n = 360,000) | TALL-104 LAMP-1 surface exposure, flow cytometry; cells stimulated with thapsigargin and PMA | inhibition, % at 10 µM;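 active = inhibition above about 55%, limit read from the data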
# rCAG bind conf – r(CAG) RNA repeat binding, confirmation | shares compounds with rCAG RNA binder | TO-PRO-1 dye displacement fluorescence | inhibition, % at 3 µM | actives 70% (n = 4,300);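 active = inhibition above a per-plate cutoff, the mean inhibition of sample wells plus 3 SD, cut at about 35% in these data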;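 also: loss of TO-PRO-1 fluorescence as compound displaces dye from 1x1 AA loop RNA; 0% = DMSO only wells and 100% = 100 µM mitoxantrone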
# dCAG dye counter – counter-screen for rCAG RNA binders: DNA CAG dye complex inhibitors; d(CAG) DNA oligo TO-PRO-1 dye displacement, fluorescence; AID 652068; actives 94% (n = 4,300); inhibition, % at 3 µM; shares compounds with rCAG RNA binder;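 active = inhibition above its plate's cutoff, the mean test-well inhibition plus 3 SD, cut at about 4.8% in these data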;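 also: 0% = DNA dye mix with DMSO and 100% = 100 µM mitoxantrone; hits displace the dye from DNA and so lower well fluorescence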
# DNA CAG DR – counter-screen for rCAG binders: inhibitors of DNA CAG TO-PRO-1 complex; IC50, µM; actives 20% (n = 250); AID 686960; shares compounds with rCAG RNA binder; DNA CAG/GTC duplex TO-PRO-1 dye displacement fluorescence; in the data active = IC50 below about 10 µM
# * = called active by the depositor; i = inactive; nt = no result shown.
SMILES,rCAG RNA binder,T cell HTS,MPTP block,Beta2AR agonist,V-ATPase pHluor,Granule exo inh,rCAG bind conf,dCAG dye counter,others
CCc1nnc(NS(=O)(=O)c2ccc(NC(=O)c3cccc(OC)c3)cc2)s1,39*,94,0,0,5,0,27,5.5*,
Cc1cccc(NC(=O)CN2C(=O)N/C(=C\c3ccccc3OCc3ccc(C(=O)O)cc3)C2=O)c1,61*,228,-1,-4,0,-19,67*,31*,
C[C@@H]1CCN(C2CC2)S(=O)(=O)c2ccc(N3CC[C@@H](O)C3)cc2O1,2,nt,nt,nt,nt,nt,nt,nt,
Cn1nc(CC(=O)NCc2ccc(C(F)(F)F)cc2)c2ccccc2c1=O,2,417,45,12,0,-1,nt,nt,
O=C(c1ccc2nc(-c3ccco3)c(-c3ccco3)nc2c1)N1CCN(c2ncccn2)CC1,35*,287,3,-1,-3,-1,49*,22*,
Cc1cccc2sc(NC(=O)c3ccc(NS(=O)(=O)c4cccs4)cc3)nc12,80*,256,4,29,2,0,76*,40*,
CCc1nnc(NS(=O)(=O)c2ccc(NC(=O)c3cccc(Cl)c3)cc2)s1,54*,390,3,6,-2,8,50*,10*,DNA CAG DR=>30
O=C(NCC1CCCO1)c1sc(=S)n2c1[nH]c(=O)c1ccc(C(=O)N3CCCCC3)cc12 (stereo not drawn),81*,474,2,8,-1,-5,84*,40*,
O=C(NCc1ccccc1)[C@@H]1CCCN1C(=O)[C@H]1CCCN1C(=O)c1ccccc1F,1,nt,nt,nt,nt,nt,nt,nt,
Cc1cccc(N2C(=O)/C(=C/c3cccnc3)SC2=S)c1,0,331,1,-2,-1,6,nt,nt,
COc1ccc(-c2nnc(SCC(=O)Nc3ccc(S(=O)(=O)Nc4cc(C)nc(C)n4)cc3)n2-c2ccc(OC)cc2)cc1,49*,nt,nt,nt,nt,nt,44*,15*,
CCc1nnc(NS(=O)(=O)c2ccc(NC(=S)NC(=O)c3ccc(Br)cc3)cc2)s1,83*,206,-6,-4,2,2,80*,49*,
O=C(O)c1cccc2c1C(=O)c1ccccc1-2,2,798,2,2,3,-1,nt,nt,
COc1ccccc1CNC(=O)N(CCc1c(C)[nH]c2ccccc12)Cc1cccs1,8,nt,nt,nt,nt,nt,nt,nt,
COc1cccc(CNC(=O)C[C@H]2CC[C@H]3[C@@H](COc4ccc(NC(=O)c5cccs5)cc4C(=O)N3C)O2)c1,9,nt,nt,nt,nt,nt,nt,nt,
Cc1ccc(-n2c(SCC(=O)O)nc3c(sc(=S)n3-c3ccc(C)c(C)c3)c2=O)cc1,51*,240,1,4,2,0,42*,14*,
O=C(/C=C/c1ccccc1)Nc1cc(NC(=O)/C=C/c2ccccc2)cc(C(=O)O)c1,75*,201,0,-1,2,-10,81*,52*,
CC(C)c1[nH]nc2c1C(c1ccc(F)cc1)N(Cc1ccccc1)C2=O (stereo not drawn),2,nt,nt,nt,nt,nt,nt,nt,
N#Cc1c(C(F)(F)F)cc(-c2cccs2)nc1SC(C(=O)O)c1ccccc1 (stereo not drawn),78*,i,3,15,1,11,77*,31*,DNA CAG DR=i
CCOC(=O)C1Nc2ccc(C(F)(F)F)cc2C2c3ccccc3CC12 (stereo not drawn),-1,696,-1,-4,0,-2,nt,nt,
COc1ccc(CC(=O)Nc2ccc(C(=O)O)cc2NC(=O)Cc2ccc(OC)cc2)cc1,12,760,0,4,1,3,nt,nt,
O=C(CSc1nnc(-c2ccccn2)n1-c1ccc(Cl)cc1)Nc1ccc(S(=O)(=O)Nc2nccs2)cc1,74*,nt,nt,nt,nt,nt,75*,39*,
O=C(/C=C/c1ccc([N+](=O)[O-])cc1)Nc1cccc(C(=O)Nc2ccccc2C(=O)O)c1,44*,124,1,15,2,-6,83*,50*,
CCN(Cc1ccccc1)S(=O)(=O)c1c(N)n(C)c(=O)n(C)c1=O,52*,615,-2,-5,-6,-1,3,0,
CC(Oc1ccc2c(c1)oc(=O)c1ccccc12)C(=O)NC(Cc1c[nH]c2ccc(O)cc12)C(=O)O (stereo not drawn),43*,146,0,-3,0,5,27,6.1*,
SMILES,rCAG RNA binder,T cell HTS,MPTP block,Beta2AR agonist,V-ATPase pHluor,Granule exo inh,rCAG bind conf,dCAG dye counter,others
CCn1nc(C(=O)Nc2ccc(S(=O)(=O)Nc3nccs3)cc2)c2ccccc2c1=O,42*,654,-2,6,7,-2,56*,18*,
CC(C)(C)c1ccc(OCCSc2nc3ccccc3n2CC(=O)O)cc1,39*,51,0,-6,2,-9,43*,11*,
O=C(OCc1cn(Cc2cccc(Cl)c2)nn1)N1CCCC1,2,nt,nt,nt,nt,nt,nt,nt,
COC(=O)C1=C(C)N(Cc2cccc(C(F)(F)F)c2)C(=NCc2ccc3c(c2)OCO3)NC1c1ccc(Cl)cc1 (stereo not drawn),8,nt,nt,nt,nt,nt,nt,nt,
O=C(Nc1cccc(S(=O)(=O)NC2=NCCC2)c1)c1cc(-c2ccco2)nc2ccccc12,41*,46,3,-3,1,-6,43*,25*,
Cc1ccc2nc(-c3ccco3)c(Cc3ccccc3C(F)(F)F)n2c1,10,nt,nt,nt,nt,nt,nt,nt,
Fc1cccc(CCN2CCNC[C@@H]2Cc2ccccc2)c1,6,347,22,-9,4,4,nt,nt,
O=C(Nc1cccnc1)OCc1ccccc1,6,738,0,-3,3,-14,nt,nt,
CCOc1ccc(-n2c(SCC(=O)c3ccccc3Cl)nnc2-c2ccncc2)cc1,6,nt,nt,nt,nt,nt,nt,nt,
O=C(Nc1ccc(-c2csc(Nc3ccccc3)n2)cc1)c1cccc(C(F)(F)F)c1,24,487,1,12,9,11,nt,nt,
Cc1[nH]c2ccccc2c1N=Nc1ccccc1C(=O)O,53*,726,6,13,-3,-1,19,5.7*,
O=C(CCN1C(=O)S/C(=C\c2ccccc2)C1=O)Nc1ccc(O)cc1C(=O)O,46*,482,0,4,-3,-1,33,8.4*,
O=C(O)C(c1ccccc1)N1C(=O)/C(=C\c2ccc(O)c(O)c2)SC1=S (stereo not drawn),42*,284,12,6,-2,-8,53*,22*,
COC(=O)[C@]1(C#N)CC(=O)N(C)[C@@H]1c1ccccc1,3,nt,nt,nt,nt,nt,nt,nt,
